# From ChEMBL document CHEMBL2434958, “Identification of a novel series of orexin receptor antagonists with a distinct effect on sleep architecture for the treatment of insomnia” (J Med Chem, 2013)
# Tests used:
# [1] = molecular target: T1, Orexin receptor type 2 (Homo sapiens, UniProt O43614); assay: Antagonist activity at human OX2 receptor expressed in HEK cells assessed as inhibition of orexin A-induced Ca2+ accumulation after 1 hr by Fluo-4-AM staining-based FLIPR assay; format: functional, cell-based, HEK293
# T1 sequence (O43614 whole entry): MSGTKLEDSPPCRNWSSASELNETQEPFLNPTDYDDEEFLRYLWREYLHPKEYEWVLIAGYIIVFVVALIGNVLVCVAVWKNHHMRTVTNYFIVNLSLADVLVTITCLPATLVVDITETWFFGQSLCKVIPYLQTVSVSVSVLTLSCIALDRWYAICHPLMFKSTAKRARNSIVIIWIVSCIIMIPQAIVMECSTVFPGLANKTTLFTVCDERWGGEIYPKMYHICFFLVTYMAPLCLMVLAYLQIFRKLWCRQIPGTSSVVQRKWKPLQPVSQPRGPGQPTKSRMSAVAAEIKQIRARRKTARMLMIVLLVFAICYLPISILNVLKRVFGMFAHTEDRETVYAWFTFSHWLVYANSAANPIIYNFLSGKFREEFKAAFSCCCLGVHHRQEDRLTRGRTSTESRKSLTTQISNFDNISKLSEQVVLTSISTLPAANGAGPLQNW
# Method in brief: (§1)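 Recombinant CHO or HEK cells expressing human OX1R or OX2R, serum-deprived overnight in HEPES buffer pH 7.4 with 1% BSA. Cells were loaded with 2 μM Fluo4-AM plus 0.1 mM probenecid for 1 h. Compound (up to eight concentrations, usually 10⁻⁹–10⁻⁵ M) was added first, then submaximal orexin A 1 h later. Curves run in triplicate; pKi from IC50 by Cheng–Prusoff.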
# [2] = molecular target: T2, Orexin/Hypocretin receptor type 1 (Homo sapiens, UniProt O43613); assay: Antagonist activity at human OX1 receptor expressed in CHO cells assessed as inhibition of orexin A-induced Ca2+ accumulation after 1 hr by Fluo-4-AM staining-based FLIPR assay; format: functional, cell-based; conditions: for pIC50: cho; method in brief: as §1
# T2 sequence (O43613 whole entry): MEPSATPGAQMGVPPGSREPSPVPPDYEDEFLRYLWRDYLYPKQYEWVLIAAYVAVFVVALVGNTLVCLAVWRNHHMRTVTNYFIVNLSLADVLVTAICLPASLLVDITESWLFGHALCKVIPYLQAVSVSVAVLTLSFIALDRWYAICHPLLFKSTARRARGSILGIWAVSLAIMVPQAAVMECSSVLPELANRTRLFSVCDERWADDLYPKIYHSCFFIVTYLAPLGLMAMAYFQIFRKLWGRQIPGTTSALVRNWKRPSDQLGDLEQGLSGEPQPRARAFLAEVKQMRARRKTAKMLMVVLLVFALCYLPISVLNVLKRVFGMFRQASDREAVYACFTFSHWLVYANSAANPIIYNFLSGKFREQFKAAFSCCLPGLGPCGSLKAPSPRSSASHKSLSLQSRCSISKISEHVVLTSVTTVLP
SMILES,Ki [1] [µM],Ki [2] [µM],pIC50 [2]
Cc1cc(C)nc(N2CCC3(CCCN(Cc4nn(C)nc4-c4ccccc4)C3=O)CC2)n1,0.00457,0.759,
Cc1cc(C)nc(N2CCC3(CCCN(Cc4n[nH]cc4-c4ccccc4)C3=O)CC2)n1,0.00389,0.776,
O=C1N(Cc2c[nH]c3ccccc23)CCCC12CCN(c1ncccn1)CC2,0.55,,> 5
O=C1N(Cc2c[nH]c3ccccc23)CCCC12CCN(c1cnccn1)CC2,0.309,,> 5
Cc1ccc(C)c(CN2C(=O)CCCC23CCN(c2cnc4ccccc4n2)CC3)c1,0.0129,0.0589,
O=C1N(Cc2cccc3[nH]ccc23)CCCC12CCN(c1cnc3ccccc3n1)CC2,0.0776,0.55,
Cc1cc(C)nc(N2CCC3(CCCC(=O)N3Cc3cccc4[nH]ccc34)CC2)n1,0.000851,0.372,

# More lines, in order of falling Ki [1], values ahead:
Ki [1] [µM],Ki [2] [µM],pIC50 [2],SMILES
0.182,1.55,,O=C1N(Cc2ccccc2)CCCC12CCN(c1cnc3ccccc3n1)CC2
0.0162,1.32,,Cc1cc(C)nc(N2CCC3(CCCN(Cc4c[nH]c5ncccc45)C3=O)CC2)n1
0.00117,0.708,,Cc1cc(C)nc(N2CCC3(CCCN(Cc4[nH]nnc4-c4ccccc4)C3=O)CC2)n1
0.000166,0.0204,,COc1ccc2[nH]cc(CN3CCCC4(CCN(c5nc(C)cc(C)n5)CC4)C3=O)c2c1
